Published values collected from several papers.
Lines come from different studies, so protocols differ.
Target: Mitogen-activated protein kinase kinase kinase 4 (MAP3K4, Homo sapiens, UniProt Q9Y6R4)

CCCCC(=O)Nc1ccc(-c2ccc3ncn(CCC)c(=O)c3c2)cn1 gave a remaining binding of 76% (binding, competition with immobilised ligand; 0.5 µM).
For Cc1ccc(NC(=O)c2ccnc(C(F)(F)F)c2)cc1-c1cc(OCCO)nc(N2CCOCC2)c1, the remaining binding was 90% (binding, competition with immobilised ligand; 1 µM).
C1=C/COCc2cc(ccc2OCCN2CCCC2)Nc2nccc(n2)-c2cccc(c2)COC/1 gave a remaining binding of 100% (binding; 0.1 µM).
The remaining binding of N#Cc1ccc(NC(=O)Nc2ccccc2)cc1 is reported as 77% (cell-free assay, competition with immobilised ligand; 25 µM).
With CC#CC(=O)N1CCC[C@H]1c1nc(-c2ccc(C(=O)Nc3ccccn3)cc2)c2c(N)nccn12 the inhibition was 19% (enzyme activity, inhibitor; 1 µM).
For C#Cc1cnc(Nc2ccnc(CO)c2)nc1Nc1ccccc1S(C)(=O)=NC#N (centres unmarked), the remaining signal was 86% (cell-free assay; 1 µM).
With CO[C@@H]1[C@H](N(C)C(=O)c2ccccc2)C[C@H]2O[C@]1(C)n1c3ccccc3c3c4c(c5c6ccccc6n2c5c31)C(=O)NC4 the inhibition was 4% (enzyme activity, inhibitor; 1 µM).
C[C@H]1CC[C@H](n2c3cnccc3c3cnc(Nc4ccc5c(n4)CCN(C(=O)CO)C5)nc32)CC1 has a remaining binding of 100% (binding, competition with immobilised ligand; 1 µM).
